Columns and labels:
[1] = target: T1, High affinity nerve growth factor receptor (Homo sapiens, UniProt P04629); assay: Inhibition of human recombinant TrkA at 20 uM using ATP and 5FAM tagged TrkA peptide substrate incubated for 60 mins by microfluidics assay
Procedure, shortened: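 TrkA enzyme at 2 nM, preincubated with inhibitor 60 min with shaking in HEPES kinase buffer (MgCl2, DTT, Brij-35, Tween 20), then ATP (190 µM running) and 5FAM-labelled TrkA peptide (1.5 µM) added. Run to 10–20% conversion in no-inhibitor wells. Product/substrate peaks separated by microfluidic mobility-shift read. Single point at 20 µM inhibitor, quadruplicate.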
Target sequence in this assay (P04629 33-796 limits assumed): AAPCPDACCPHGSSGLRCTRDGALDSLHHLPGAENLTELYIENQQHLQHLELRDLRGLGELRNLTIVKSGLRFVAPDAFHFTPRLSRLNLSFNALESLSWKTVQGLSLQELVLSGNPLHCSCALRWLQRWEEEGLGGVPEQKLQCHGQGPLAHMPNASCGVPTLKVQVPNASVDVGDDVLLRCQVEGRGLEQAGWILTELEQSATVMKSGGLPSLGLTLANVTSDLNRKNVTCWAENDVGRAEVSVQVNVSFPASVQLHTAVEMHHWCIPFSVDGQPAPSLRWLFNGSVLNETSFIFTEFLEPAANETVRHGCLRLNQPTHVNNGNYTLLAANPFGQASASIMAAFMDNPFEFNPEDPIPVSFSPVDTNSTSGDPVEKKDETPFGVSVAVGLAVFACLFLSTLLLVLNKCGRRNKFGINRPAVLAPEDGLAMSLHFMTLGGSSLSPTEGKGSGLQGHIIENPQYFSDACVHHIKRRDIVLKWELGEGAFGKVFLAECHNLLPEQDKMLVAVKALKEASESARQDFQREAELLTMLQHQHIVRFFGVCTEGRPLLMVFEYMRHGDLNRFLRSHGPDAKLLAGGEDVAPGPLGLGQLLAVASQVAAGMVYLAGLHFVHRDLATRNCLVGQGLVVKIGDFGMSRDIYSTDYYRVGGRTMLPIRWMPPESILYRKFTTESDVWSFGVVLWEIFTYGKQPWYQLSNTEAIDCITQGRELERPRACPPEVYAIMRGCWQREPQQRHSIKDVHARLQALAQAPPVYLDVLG

[2] = target: Vascular endothelial growth factor receptor 2 (Homo sapiens, UniProt P35968); assay: Inhibition of KDR (unknown origin) using ATP and 5FAM tagged TrkA peptide substrate incubated for 60 mins by microfluidics assay
[3] = target: T1, High affinity nerve growth factor receptor; assay: Inhibition of human recombinant TrkA using ATP and 5FAM tagged TrkA peptide substrate incubated for 60 mins by microfluidics assay
Procedure, shortened: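 TrkA enzyme at 2 nM, preincubated 60 min with inhibitor in HEPES/MgCl2/DTT kinase buffer. Reaction started with ATP 190 µM and 5FAM-TrkA peptide 1.5 µM (running). Twelve-point half-log series, 0.2 mM–0.632 nM final. Stopped at 10–20% conversion of uninhibited control. Phospho-product separated by microfluidic read. Curves fit to one-phase exponential decay, IC50 from the half-life, duplicate, mean ± SD.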
Target sequence in this assay (P04629 whole entry): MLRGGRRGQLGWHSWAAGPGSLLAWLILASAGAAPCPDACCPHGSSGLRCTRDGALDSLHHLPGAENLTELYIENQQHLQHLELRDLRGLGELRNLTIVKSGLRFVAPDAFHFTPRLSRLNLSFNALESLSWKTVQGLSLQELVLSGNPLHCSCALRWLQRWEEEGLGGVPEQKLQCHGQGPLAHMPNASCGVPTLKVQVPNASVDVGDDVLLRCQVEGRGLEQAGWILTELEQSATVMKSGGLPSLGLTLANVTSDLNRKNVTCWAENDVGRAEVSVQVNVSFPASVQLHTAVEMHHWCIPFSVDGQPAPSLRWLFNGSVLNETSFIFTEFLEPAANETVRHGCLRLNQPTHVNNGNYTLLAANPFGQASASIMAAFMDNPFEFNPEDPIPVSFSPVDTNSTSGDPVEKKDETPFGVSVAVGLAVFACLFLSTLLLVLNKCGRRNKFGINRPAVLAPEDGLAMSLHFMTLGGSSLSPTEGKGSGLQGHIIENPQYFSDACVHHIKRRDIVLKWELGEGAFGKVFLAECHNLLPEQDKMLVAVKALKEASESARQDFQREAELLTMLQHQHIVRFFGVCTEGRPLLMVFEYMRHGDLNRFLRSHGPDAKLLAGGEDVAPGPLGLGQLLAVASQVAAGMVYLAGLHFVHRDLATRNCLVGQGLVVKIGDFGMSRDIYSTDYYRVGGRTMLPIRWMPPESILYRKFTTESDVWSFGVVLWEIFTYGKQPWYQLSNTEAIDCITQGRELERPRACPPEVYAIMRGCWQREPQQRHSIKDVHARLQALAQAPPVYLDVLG

[4] = target: T2, Ephrin type-B receptor 2 (Homo sapiens, UniProt P29323); assay: Inhibition of EphB2 (unknown origin) using ATP and 5FAM tagged TrkA peptide substrate incubated for 60 mins by microfluidics assay
T2 sequence (P29323 whole entry): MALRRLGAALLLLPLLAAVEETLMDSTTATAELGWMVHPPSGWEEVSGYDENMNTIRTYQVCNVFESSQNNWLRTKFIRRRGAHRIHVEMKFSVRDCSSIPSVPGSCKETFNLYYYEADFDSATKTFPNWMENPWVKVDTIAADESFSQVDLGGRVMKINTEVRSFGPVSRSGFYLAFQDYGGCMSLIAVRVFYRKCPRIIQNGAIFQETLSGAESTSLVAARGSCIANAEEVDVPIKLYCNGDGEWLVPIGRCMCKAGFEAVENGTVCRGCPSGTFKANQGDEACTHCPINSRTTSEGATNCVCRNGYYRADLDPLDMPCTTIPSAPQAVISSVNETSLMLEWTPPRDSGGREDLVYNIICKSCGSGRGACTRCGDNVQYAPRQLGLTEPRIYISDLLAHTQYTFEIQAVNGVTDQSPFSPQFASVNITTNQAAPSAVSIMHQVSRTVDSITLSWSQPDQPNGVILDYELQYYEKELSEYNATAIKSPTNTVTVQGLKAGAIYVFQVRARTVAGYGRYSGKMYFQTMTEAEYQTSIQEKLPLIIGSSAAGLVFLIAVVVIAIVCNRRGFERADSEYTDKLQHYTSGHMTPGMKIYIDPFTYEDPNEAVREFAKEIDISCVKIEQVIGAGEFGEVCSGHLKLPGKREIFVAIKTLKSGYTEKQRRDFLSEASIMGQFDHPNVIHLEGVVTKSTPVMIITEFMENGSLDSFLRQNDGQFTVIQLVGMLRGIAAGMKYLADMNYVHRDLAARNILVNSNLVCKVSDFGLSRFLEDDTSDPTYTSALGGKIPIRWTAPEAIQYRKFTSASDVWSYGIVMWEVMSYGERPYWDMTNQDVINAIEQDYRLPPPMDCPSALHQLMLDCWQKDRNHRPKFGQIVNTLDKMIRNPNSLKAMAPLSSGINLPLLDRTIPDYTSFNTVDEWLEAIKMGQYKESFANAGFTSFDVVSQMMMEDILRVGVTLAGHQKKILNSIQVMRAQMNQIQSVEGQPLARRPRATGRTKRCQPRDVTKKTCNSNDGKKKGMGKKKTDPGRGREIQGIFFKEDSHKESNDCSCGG

Chain of Vascular endothelial growth factor receptor 2 (P35968 whole entry): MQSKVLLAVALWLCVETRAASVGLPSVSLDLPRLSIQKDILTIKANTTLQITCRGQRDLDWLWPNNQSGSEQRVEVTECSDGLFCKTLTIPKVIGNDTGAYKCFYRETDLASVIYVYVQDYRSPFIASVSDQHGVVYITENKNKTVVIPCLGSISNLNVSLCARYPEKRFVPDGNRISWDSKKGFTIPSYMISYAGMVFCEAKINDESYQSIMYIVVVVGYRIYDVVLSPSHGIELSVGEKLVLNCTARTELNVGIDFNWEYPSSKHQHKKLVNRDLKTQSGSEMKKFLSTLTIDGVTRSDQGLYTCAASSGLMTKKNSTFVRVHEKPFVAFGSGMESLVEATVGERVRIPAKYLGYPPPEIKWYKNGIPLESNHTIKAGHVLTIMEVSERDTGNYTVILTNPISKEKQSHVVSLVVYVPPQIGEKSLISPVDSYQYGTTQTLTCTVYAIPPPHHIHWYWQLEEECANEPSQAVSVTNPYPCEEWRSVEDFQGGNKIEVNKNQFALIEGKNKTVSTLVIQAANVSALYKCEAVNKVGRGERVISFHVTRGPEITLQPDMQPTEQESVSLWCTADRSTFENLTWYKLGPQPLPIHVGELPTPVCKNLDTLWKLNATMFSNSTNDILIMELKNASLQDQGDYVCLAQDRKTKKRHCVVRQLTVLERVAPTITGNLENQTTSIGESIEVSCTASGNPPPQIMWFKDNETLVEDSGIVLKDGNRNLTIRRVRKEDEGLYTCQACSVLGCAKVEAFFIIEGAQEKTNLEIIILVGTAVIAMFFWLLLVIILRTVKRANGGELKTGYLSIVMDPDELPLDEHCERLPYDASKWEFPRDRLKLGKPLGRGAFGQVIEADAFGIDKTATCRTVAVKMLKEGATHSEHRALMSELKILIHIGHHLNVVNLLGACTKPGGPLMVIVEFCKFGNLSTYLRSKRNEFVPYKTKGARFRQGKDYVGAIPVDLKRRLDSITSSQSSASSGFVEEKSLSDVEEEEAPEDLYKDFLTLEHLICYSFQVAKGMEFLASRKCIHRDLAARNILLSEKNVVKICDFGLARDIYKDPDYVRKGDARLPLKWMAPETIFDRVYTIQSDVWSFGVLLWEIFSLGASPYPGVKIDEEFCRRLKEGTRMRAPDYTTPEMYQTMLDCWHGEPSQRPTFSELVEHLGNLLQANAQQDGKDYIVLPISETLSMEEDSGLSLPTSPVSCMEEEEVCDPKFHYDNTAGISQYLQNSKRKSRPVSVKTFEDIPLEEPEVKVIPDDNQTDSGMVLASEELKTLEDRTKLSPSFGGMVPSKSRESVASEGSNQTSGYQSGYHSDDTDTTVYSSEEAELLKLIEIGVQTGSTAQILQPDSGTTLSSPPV

SMILES | inhibition [1] [%] | IC50 [2] [nM] | IC50 [3] [nM] | IC50 [4] [nM]
CC(C)c1ccc(NC(=O)Nc2cccc(Oc3cncc(-c4cnn(C)c4)n3)c2)cc1 | 56.3 |  |  | 
CC(C)(C)c1cc(NC(=O)Nc2cccc(Oc3cncc(-c4cncnc4)n3)c2)on1 | 79.4 |  |  | 
CC(C)(C)c1cc(NC(=O)Nc2cccc(Oc3cncc(-c4ccc(F)cc4)n3)c2)no1 | 100 | > 2000 | 22 | > 2000
CC(C)(C)c1cccc(NC(=O)Nc2cccc(Oc3cncc(Cl)n3)c2)c1 |  |  | > 100000 | 
Cn1cc(-c2cncc(-c3ccc(NC(=O)Nc4cc(C(C)(C)C)nn4C)cc3)n2)cn1 | 99.7 |  | 12 | 
Cn1cc(-c2cncc(Oc3cccc(NC(=O)Nc4ccc(C(C)(C)C)cc4)c3)n2)cn1 | 86.9 |  |  | 
COc1ccc(-c2cncc(Oc3cccc(NC(=O)Nc4cc(C(C)(C)C)nn4C)c3)n2)cc1 | 15.5 |  |  | 
CC(C)c1ccc(NC(=O)Nc2cccc(Oc3cncc(-c4cncnc4)n3)c2)cc1 | 28.2 |  |  | 
Cn1cc(-c2cncc(Oc3cccc(NC(=O)Nc4cc(C(C)(C)C)on4)c3)n2)cn1 | 101 |  | 24 | 
COc1ccc(-c2cncc(Oc3cccc(NC(=O)Nc4ccc(C(C)(C)C)cc4)c3)n2)cc1 | 33.8 |  |  | 
CC(C)(C)c1cc(NC(=O)Nc2cccc(Oc3cncc(-c4ccsc4)n3)c2)no1 | 100 | > 2000 | 39 | > 2000
CC(C)(C)c1ccc(NC(=O)Nc2cccc(Oc3cncc(-c4cncnc4)n3)c2)cc1 | 49.6 |  |  | 
CS(=O)(=O)c1ccc(-c2cncc(Oc3cccc(NC(=O)Nc4cccc(C(F)(F)F)c4)c3)n2)cc1 | 90.8 |  | 1700 | 
Cn1cc(-c2cncc(-c3ccc(N)cc3)n2)cn1 | 46 |  |  | 
Cn1cc(-c2cncc(Oc3cccc(NC(=O)Nc4cc(C(C)(C)C)no4)c3)n2)cn1 | 48.8 |  |  | 
CC(C)c1ccc(NC(=O)Nc2cccc(Oc3cncc(-c4ccc(F)cc4)n3)c2)cc1 | 56.9 |  |  | 
CC(C)c1ccc(NC(=O)Nc2cccc(Oc3cncc(-c4ccc(S(C)(=O)=O)cc4)n3)c2)cc1 | 96.9 |  | 420 | 
O=C(Nc1cccc(Oc2cncc(Cl)n2)c1)Nc1cccc(C(F)(F)F)c1 |  |  | 3500 | 
CC(C)(C)c1ccc(NC(=O)Nc2cccc(Oc3cncc(-c4ccc(S(C)(=O)=O)cc4)n3)c2)cc1 | 46.7 |  |  | 
Nc1ccc(-c2cncc(Cl)n2)cc1 | 47 |  |  | 
COc1ccc(-c2cncc(Oc3cccc(NC(=O)Nc4cccc(C(F)(F)F)c4)c3)n2)cc1 | 95.5 |  | 1600 | 

SMILES | inhibition [1] [%] | IC50 [2] [nM] | IC50 [3] [nM] | IC50 [4] [nM]
COc1ccc(-c2cncc(Oc3cccc(NC(=O)Nc4cc(C(C)(C)C)on4)c3)n2)cc1 | 98.6 | > 2000 | 47 | > 2000
O=C(Nc1cccc(Oc2cncc(-c3ccc(F)cc3)n2)c1)Nc1cccc(C(F)(F)F)c1 | 27.1 |  |  | 
CC(C)c1ccc(NC(=O)Nc2cccc(Oc3cncc(-c4ccsc4)n3)c2)cc1 | 99.2 |  | 870 | 
O=C(Nc1cccc(Oc2cncc(-c3cncnc3)n2)c1)Nc1cccc(C(F)(F)F)c1 | 69.3 |  |  | 
Cn1nc(C(C)(C)C)cc1NC(=O)Nc1cccc(Oc2cncc(-c3ccsc3)n2)c1 | 26.8 |  |  | 
COc1ccc(-c2cncc(Oc3cccc(NC(=O)Nc4cc(C(C)(C)C)no4)c3)n2)cc1 | 37.2 |  |  | 
Cn1nc(C(C)(C)C)cc1NC(=O)Nc1cccc(Oc2cncc(-c3ccc(S(C)(=O)=O)cc3)n2)c1 | 94 |  | 490 | 
CC(C)(C)c1cc(NC(=O)Nc2cccc(Oc3cncc(-c4ccc(F)cc4)n3)c2)on1 | 47.2 |  |  | 
Nc1ccc(-c2cncc(-c3ccsc3)n2)cc1 | 17 |  |  | 
CC(C)(C)c1cc(NC(=O)Nc2cccc(Oc3cncc(-c4ccsc4)n3)c2)on1 | 69 |  |  | 
CC(C)(C)c1ccc(NC(=O)Nc2cccc(Oc3cncc(-c4ccsc4)n3)c2)cc1 | 27.7 |  |  | 
CC(C)(C)c1ccc(NC(=O)Nc2cccc(Oc3cncc(-c4ccc(F)cc4)n3)c2)cc1 | 32.2 |  |  | 
Cn1nc(C(C)(C)C)cc1NC(=O)Nc1cccc(Oc2cncc(-c3ccc(F)cc3)n2)c1 | 26.9 |  |  | 
CC(C)(C)c1cc(NC(=O)Nc2cccc(Oc3cncc(Cl)n3)c2)no1 |  |  | > 100000 | 
Nc1ccc(-c2cncc(-c3cncnc3)n2)cc1 | 77 |  |  | 
Cn1cc(-c2cncc(Oc3cccc(NC(=O)Nc4cccc(C(F)(F)F)c4)c3)n2)cn1 | 92 |  | 530 | 
CC(C)(C)c1cc(NC(=O)Nc2cccc(Oc3cncc(-c4ccc(S(C)(=O)=O)cc4)n3)c2)no1 | 96.5 |  | 92 | > 2000
O=C(Nc1cccc(Oc2cncc(-c3ccsc3)n2)c1)Nc1cccc(C(F)(F)F)c1 | 96.2 |  | 1100 | 
Cn1cc(-c2cncc(Oc3cccc(NC(=O)Nc4cc(C(C)(C)C)nn4C)c3)n2)cn1 | 61.1 |  |  | 
COc1ccc(-c2cncc(Oc3cccc(NC(=O)Nc4ccc(C(C)C)cc4)c3)n2)cc1 | 98 |  | 380 | 

From ChEMBL document CHEMBL3596123, “Identification of pyrazine-based TrkA inhibitors: design, synthesis, evaluation, and computational modeling studies” (Medchemcomm, 2014)
